The source of these data is ChEMBL document CHEMBL1145782, “Systematic development of high affinity bis(ammonio)alkane-type allosteric enhancers of muscarinic ligand binding” (J Med Chem, 2003).

In test [1] the target is T1, Muscarinic acetylcholine receptor M2 (Sus scrofa) (UniProt P06199).
T1 sequence (whole entry): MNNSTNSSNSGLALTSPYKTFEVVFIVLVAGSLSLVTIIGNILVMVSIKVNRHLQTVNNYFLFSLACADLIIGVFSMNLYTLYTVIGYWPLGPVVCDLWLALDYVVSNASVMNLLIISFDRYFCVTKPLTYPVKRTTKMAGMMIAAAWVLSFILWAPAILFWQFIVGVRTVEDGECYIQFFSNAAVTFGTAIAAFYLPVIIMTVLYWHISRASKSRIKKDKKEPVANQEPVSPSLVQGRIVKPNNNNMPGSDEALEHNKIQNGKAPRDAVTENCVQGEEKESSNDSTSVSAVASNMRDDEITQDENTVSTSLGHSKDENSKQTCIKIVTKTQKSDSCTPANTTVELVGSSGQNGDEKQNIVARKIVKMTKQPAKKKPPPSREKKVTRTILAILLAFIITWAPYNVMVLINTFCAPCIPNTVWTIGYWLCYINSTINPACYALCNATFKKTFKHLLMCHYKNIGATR
Nature of the test: Binding affinity for [3H]NMS-occupied muscarinic acetylcholine receptor M2 from porcine heart ventricle. The procedure, abridged:
(§1)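 Pig heart ventricle homogenates in 2.7 mM MgHPO4, 45 mM Tris-HCl, pH 7.3, 37 °C; [3H]NMS 0.20 nM with increasing test compound concentrations; incubation 180–530 min, calculated to reach equilibrium. Nonspecific binding with 1 μM atropine; bound label separated by rapid vacuum filtration onto glass filters and counted by liquid scintillation. Affinities for free and NMS-occupied receptor derived from binding curves.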

The target in test [2] is T1, Muscarinic acetylcholine receptor M2 (Sus scrofa). Nature of the test: Cooperativity factor pAlpha at porcine heart ventricle muscarinic acetylcholine receptor M2. A digest of the protocol: as §1
In test [3] the target is T2, Muscarinic acetylcholine receptor M2 (Sus scrofa, UniProt P06199).
T2 sequence (P06199 whole entry): T1 sequence (whole entry)
Nature of the test: Effective concentration required to inhibit dissociation of [3H]NMS from porcine heart ventricles muscarinic acetylcholine receptor M2. A digest of the protocol:
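[3H]NMS dissociation in pig heart ventricle homogenates, Mg/Tris buffer pH 7.3, 37 °C. Membranes equilibrated 30 min with 0.2 nM [3H]NMS, then 1 μM atropine added alone or with various test compound concentrations. Either complete time courses over 120 min or two-point measurement (0 and 10 min); monoexponential apparent k-1 by nonlinear regression; filtration and scintillation counting.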

Test [4] concerns the target T1, Muscarinic acetylcholine receptor M2 (Sus scrofa). Nature of the test: Tested for binding of [3H]N-methylscopolamine ([3H]NMS) at porcine heart ventricle muscarinic acetylcholine receptor M2 expressed as -logKa. A digest of the protocol: as §1

Consider `C[N+](C)(CCCCCC[N+](C)(C)CCCN1C(=O)c2cc(F)c(F)cc2C1=O)CCCN1C(=O)c2cc(F)c(F)cc2C1=O`, for which, in test [1], the p alphaKa was found to be 6.08. The molecule further gave a pAlpha in test [2] of -0.39. In addition, the EC50 (as a rule, the midpoint of the concentration-response curve) in test [3] was 741 nM. For the same molecule, the -logKa in test [4] came to 6.47.

Turning to `C[N+](C)(CCCCCC[N+](C)(C)CCCN1C(=O)c2ccccc2C1=O)CCCN1C(=O)c2ccccc2C1=O`, in test [1], the p alphaKa was determined as 5.73. Moreover, the pAlpha in test [2] was -0.47. A half-maximal effect in test [3] (EC50) was put at 1350 nM. Moreover, the -logKa in test [4] was found to be 6.19.

In test [1], `C[N+](C)(CCCCCC[N+](C)(C)CCCN1C(=O)c2nccnc2C1=O)CCCN1C(=O)c2ccccc2C1=O` displayed a p alphaKa of 5.66. Further, in test [2], the pAlpha was -0.59. The molecule further had a 50% effective concentration (EC50) in test [3] of 1620 nM. Besides, the -logKa in test [4] stood at 6.25.

`C[N+](C)(CCCCCC[N+](C)(C)CCCN1C(=O)C2C3c4ccccc4C(c4ccccc43)C2C1=O)CCCN1C(=O)c2ccccc2C1=O` (centres undefined) returned a p alphaKa in test [1] of 6.56. The same molecule showed a pAlpha in test [2] of -1.21. In test [3], this molecule gave an EC50 of 204 nM. The molecule further had a -logKa in test [4] of 7.78.

In test [1], `C[N+](C)(CCCCCC[N+](C)(C)CCCN1C(=O)c2cc3ccccc3cc2C1=O)CCCN1C(=O)c2cc3ccccc3cc2C1=O` registered a p alphaKa of 6.77. Besides, the pAlpha in test [2] is -0.85. Moreover, the EC50 in test [3] is 204 nM. Also, in test [4], the -logKa amounted to 7.62.

In test [1], `Cc1ccc2c(c1)C(=O)N(CCC[N+](C)(C)CCCCCC[N+](C)(C)CC(C)(C)CN1C(=O)c3ccc(C)cc3C1=O)C2=O` had a p alphaKa of 7.44. The pAlpha in test [2] came out at 0.03. In test [3], this molecule had a concentration for a half-maximal effect (EC50) of 36.3 nM. This molecule came in with a -logKa in test [4] of 7.41.

In turn, `CC(C)(CN1C(=O)c2ccccc2C1=O)C[N+](C)(C)CCCCCC[N+](C)(C)CCCN1C(=O)c2ccccc2C1=O` registered a p alphaKa in test [1] of 6.86. The molecule further showed a pAlpha in test [2] of -0.04. The same molecule had a concentration for a half-maximal effect (EC50) in test [3] of 135 nM. This molecule returned a -logKa in test [4] of 6.9.

`C[N+](C)(CCCCCC[N+](C)(C)CCCN1C(=O)c2cc3ccccc3cc2C1=O)CCCN1C(=O)c2ccccc2C1=O` returned a p alphaKa in test [1] of 6.8. Also, the pAlpha in test [2] is -0.47. Also, it took 145 nM to reach a half-maximal effect in test [3] (EC50). This molecule also registered a -logKa in test [4] of 7.27.

As to `Cc1ccc2c(c1)C(=O)N(CC(C)(C)C[N+](C)(C)CCCCCC[N+](C)(C)CCCN1C(=O)c3cccc4cccc(c34)C1=O)C2=O`, the p alphaKa in test [1] amounted to 7.44. Moreover, in test [2], the pAlpha was -0.04. Further, the EC50 in test [3] was 36.3 nM. In addition, in test [4], the -logKa worked out at 7.48.

In turn, `Cc1ccc2c(c1)C(=O)N(CCC[N+](C)(C)CCCCCC[N+](C)(C)CC(C)(C)CN1C(=O)c3cccc4cccc(c34)C1=O)C2=O` had a p alphaKa in test [1] of 8.23. In addition, the pAlpha in test [2] was determined as 0.32. It took 7.59 nM to reach a half-maximal effect in test [3] (EC50). The same molecule had a -logKa in test [4] of 7.9.

`CC(C)(CN1C(=O)c2ccccc2C1=O)C[N+](C)(C)CCCCCC[N+](C)(C)CC(C)(C)CN1C(=O)c2cccc3cccc(c23)C1=O`: in test [1], the p alphaKa is 7.97. In addition, in test [2], the pAlpha was determined as 0.56. The molecule further gave an EC50 in test [3] of 18.6 nM. Moreover, the -logKa in test [4] was determined as 7.41.

`C[N+](C)(CCCCCC[N+](C)(C)CCCN1C(=O)c2nccnc2C1=O)CCCN1C(=O)c2nccnc2C1=O` registered a p alphaKa in test [1] of 5. The same molecule returned a pAlpha in test [2] of -0.44. In test [3], the EC50 is 6310 nM. In addition, the -logKa in test [4] amounted to 5.44.

The molecule `Cc1ccc2c(c1)C(=O)N(CC(C)(C)C[N+](C)(C)CCCCCC[N+](C)(C)CC(C)(C)CN1C(=O)c3cccc4cccc(c34)C1=O)C2=O` came in with a p alphaKa in test [1] of 8.19. Also, the pAlpha in test [2] was 0.29. This molecule also gave an EC50 in test [3] of 14.1 nM. The molecule further yielded a -logKa in test [4] of 7.9.

In test [1], `CC(C)(C)c1ccc2c(c1)C(=O)N(CCC[N+](C)(C)CCCCCC[N+](C)(C)CCCN1C(=O)c3ccc(C(C)(C)C)cc3C1=O)C2=O` returned a p alphaKa of 6.49. Further, the pAlpha in test [2] was -0.89. Also, a half-maximal response in test [3] (EC50) required 302 nM. In test [4], this molecule gave a -logKa of 7.38.

Turning to `Cc1ccc2c(c1)C(=O)N(CC(C)(C)C[N+](C)(C)CCCCCC[N+](C)(C)CCCN1C(=O)c3ccccc3C1=O)C2=O`, the p alphaKa in test [1] turned out to be 7.45. Also, the pAlpha in test [2] was found to be 0.19. Moreover, it took 55 nM to reach a half-maximal effect in test [3] (EC50). The -logKa in test [4] is 7.26.

As for `CC(C)(CN1C(=O)c2ccccc2C1=O)C[N+](C)(C)CCCCCC[N+](C)(C)CCCN1C(=O)c2cccc3cccc(c23)C1=O`, the p alphaKa in test [1] is 7.28. Moreover, the pAlpha in test [2] is -0.005. Further, it took 52.5 nM to reach a half-maximal effect in test [3] (EC50). The -logKa in test [4] worked out at 7.28.

In turn, `CC(C)(CN1C(=O)c2ccccc2C1=O)C[N+](C)(C)CCCCCC[N+](C)(C)CC(C)(C)CN1C(=O)c2ccccc2C1=O` had a p alphaKa in test [1] of 6.87. Moreover, in test [2], the pAlpha is -0.21. Moreover, the response in test [3] was half-maximal at 178 nM (EC50). Further, the -logKa in test [4] came out at 7.08.

Molecule `C[N+](C)(CCCCCC[N+](C)(C)CCCN1C(=O)c2ccc(C(F)(F)F)cc2C1=O)CCCN1C(=O)c2ccccc2C1=O` yielded a p alphaKa in test [1] of 6.12. Moreover, the pAlpha in test [2] is -0.21. This molecule also gave an EC50 in test [3] of 501 nM. The molecule also came in with a -logKa in test [4] of 6.32.

For `C[N+](C)(CCCCCC[N+](C)(C)CCCN1C(=O)c2cccc3cccc(c23)C1=O)CCCN1C(=O)c2cccc3cccc(c23)C1=O`, the p alphaKa in test [1] stood at 7.83. The same molecule showed a pAlpha in test [2] of -0.28. For the same molecule, the response in test [3] was half-maximal at 13.8 nM (EC50). In addition, the -logKa in test [4] is 8.11.

`Cc1ccc2c(c1)C(=O)N(CCC[N+](C)(C)CCCCCC[N+](C)(C)CCCN1C(=O)c3ccc(C)cc3C1=O)C2=O` came in with a p alphaKa in test [1] of 6.75. Further, in test [2], the pAlpha was -0.33. Further, the 50% effective concentration (EC50) in test [3] was 170 nM. In addition, the -logKa in test [4] was found to be 7.08.

Molecule `C[N+](C)(CCCCCC[N+](C)(C)CCCN1C(=O)c2ccc(C(F)(F)F)cc2C1=O)CCCN1C(=O)c2ccc(C(F)(F)F)cc2C1=O` came in with a p alphaKa in test [1] of 6.15. In test [2], this molecule came in with a pAlpha of -0.22. The same molecule showed an EC50 in test [3] of 447 nM. This molecule yielded a -logKa in test [4] of 6.37.

Turning to `Cc1ccc2c(c1)C(=O)N(CCC[N+](C)(C)CCCCCC[N+](C)(C)CCCN1C(=O)c3cccc4cccc(c34)C1=O)C2=O`, the p alphaKa in test [1] is 7.79. The molecule also had a pAlpha in test [2] of -0.22. In test [3], this molecule showed a concentration giving a half-maximal response (EC50) of 25.1 nM. The molecule also registered a -logKa in test [4] of 8.01.

In turn, `C[N+](C)(CCCCCC[N+](C)(C)CCCN1C(=O)c2cc(F)c(F)cc2C1=O)CCCN1C(=O)c2ccccc2C1=O` came in with a p alphaKa in test [1] of 6.31. In addition, the pAlpha in test [2] is -0.37. The molecule further had an EC50 in test [3] of 457 nM. The same molecule showed a -logKa in test [4] of 6.68.

`C[N+](C)(CCCCCC[N+](C)(C)CCCN1C(=O)C2C3c4ccccc4C(c4ccccc43)C2C1=O)CCCN1C(=O)C2C3c4ccccc4C(c4ccccc43)C2C1=O` (centres undefined): the p alphaKa in test [1] came out at 6.74. Besides, the pAlpha in test [2] is -1.38. Moreover, the EC50 in test [3] is 398 nM. Moreover, in test [4], the -logKa amounted to 8.12.

In turn, `Cc1ccc2c(c1)C(=O)N(CC(C)(C)C[N+](C)(C)CCCCCC[N+](C)(C)CC(C)(C)CN1C(=O)c3ccc(C)cc3C1=O)C2=O` returned a p alphaKa in test [1] of 7.38. Further, in test [2], the pAlpha was 0.17. Besides, the half-maximal effective concentration (EC50) in test [3] is 46.8 nM. Moreover, the -logKa in test [4] was 7.21.

As for `C[N+](C)(CCCCCC[N+](C)(C)CCCN1C(=O)c2cc(Cl)c(Cl)cc2C1=O)CCCN1C(=O)c2cc(Cl)c(Cl)cc2C1=O`, in test [1], the p alphaKa was 6.57. The pAlpha in test [2] was -0.29. The molecule further had an EC50 in test [3] of 229 nM. This molecule returned a -logKa in test [4] of 6.83.
